Data as given in ChEMBL document CHEMBL1828617, “The activity of dispiro peroxides against Fasciola hepatica” (2011).
Active and inactive are the calls of the source. The rule behind the calls is not given here.

Tests used:
Fasciola hepatica [1] = assay: Antiparasitic activity against Fasciola hepatica infected in rat assessed as reduction in worm burden at 100 mg/kg, po administered as single dose measured after 6 days post treatment; format: functional; design: scale not given: the % may be the effect or the level left
Outline: (§1)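 Rats harbouring adult F. hepatica, treated at 8–13 weeks post-infection with a single oral dose given as a suspension in 7% (v/v) Tween 80 and 3% (v/v) EtOH. Killed at day 6 post-treatment. Adult flukes recovered from bile ducts and livers. Worm burden reduction taken from mean total worm burdens of treated versus untreated control rats. Cures = rats cured/rats treated. Significance by Kruskal-Wallis test.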

Fasciola hepatica [2] = assay: Antiparasitic activity against Fasciola hepatica infected in rat assessed as cure rate at 100 mg/kg, po administered as single dose measured after 6 days post treatment; format: functional, organism-based; design: dose 100 mg/kg; outline: as §1
Fasciola hepatica [3] = assay: Antiparasitic activity against Fasciola hepatica infected in rat assessed as reduction in worm burden at 50 mg/kg, po administered as single dose measured after 6 days post treatment; format: functional; design: scale not given: the % may be the effect or the level left; outline: as §1
Fasciola hepatica [4] = assay: Antiparasitic activity against Fasciola hepatica infected in rat assessed as cure rate at 50 mg/kg, po administered as single dose measured after 6 days post treatment; format: functional, organism-based; design: dose 50 mg/kg; outline: as §1
Fasciola hepatica [5] = assay: Antiparasitic activity against Fasciola hepatica infected in rat assessed as reduction in worm burden at 25 mg/kg, po administered as single dose measured after 6 days post treatment; format: functional; design: scale not given: the % may be the effect or the level left; outline: as §1
Fasciola hepatica [6] = assay: Antiparasitic activity against Fasciola hepatica infected in rat assessed as cure rate at 25 mg/kg, po administered as single dose measured after 6 days post treatment; format: functional, organism-based; design: dose 25 mg/kg; outline: as §1

Row | SMILES | Activity (Fasciola hepatica [1]) | Activity (Fasciola hepatica [2]) | Activity (Fasciola hepatica [3]) | Activity (Fasciola hepatica [4]) | Activity (Fasciola hepatica [5]) | Activity (Fasciola hepatica [6])
1 | C[C@H]1[C@H](OC(=O)CCC(=O)O)O[C@@H]2O[C@@]3(C)CC[C@H]4[C@H](C)CC[C@@H]1[C@@]24OO3 [ARTESUNATE] | 30% |  |  |  |  | 
2 | O=C(O)c1ccc(C2CCC3(CC2)OOC2(O3)C3CC4CC(C3)CC2C4)cc1 (centres undefined) | 100% | Active | 19% | inactive |  | 
3 | O=C(O)C[C@H]1CC[C@]2(CC1)COC1(CCCCC1)OO2 | 95% |  |  |  |  | 
4 | O=C(O)[C@H]1CC[C@]2(CC1)OO[C@]1(O2)C2CC3CC(C2)CC1C3 | 52% | inactive |  |  |  | 
5 | O=C(O)[C@H]1CC[C@]2(CC1)COC1(CCCCC1)OO2 | 100% | Active | 71% | inactive |  | 
6 | O=C(O)c1ccc([C@H]2CC[C@]3(CC2)COC2(OO3)C3CC4CC(C3)CC2C4)cc1 (some centres undefined) | 100% | Active | 100% | Active | 0% | 
7 | O=C(O)c1ccc(C2CCC3(CC2)OOC2(OO3)C3CC4CC(C3)CC2C4)cc1 (centres undefined) | 92% |  |  |  |  | 
8 | O=C(O)C1CCC2(CC1)OOC1(OO2)C2CC3CC(C2)CC1C3 (centres undefined) | 100% | Active | 48% |  |  | 
9 | O=C(O)[C@H]1CC[C@@]2(CC1)OOC1(CCCCC1)O2 | 26% | inactive |  |  |  | 
10 | O=C(O)C[C@H]1CC[C@]2(CC1)OOC1(O2)C2CC3CC(C2)CC1C3 (some centres undefined) | 100% | Active |  |  |  | 
11 | O=C(O)CC1CCC2(CC1)OOC1(OO2)C2CC3CC(C2)CC1C3 (centres undefined) | 100% | Active | 100% | Active | 71% | inactive
12 | O=C(O)CC1CCC2(CC1)OCC1(OO2)C2CC3CC(C2)CC1C3 (centres undefined) | 0% | inactive |  |  |  | 
13 | O=C(O)CC1CCC2(CC1)OOC1(CCCCC1)OO2 | 29% | inactive |  |  |  | 
14 | O=C(O)C1CCC2(CC1)OOC1(CCCCC1)OO2 | 100% | Active | 61% |  |  | 
15 | O=C(O)[C@H]1CC[C@]2(CC1)COC1(OO2)C2CC3CC(C2)CC1C3 (some centres undefined) | 61% |  |  |  |  | 
16 | O=C(O)C[C@H]1CC[C@]2(CC1)COC1(OO2)C2CC3CC(C2)CC1C3 (some centres undefined) | 100% | Active | 100% | Active | 88% | 
